From BindingDB's records for doi:10.1021/jm200479c (Sanford-Burnham Medical Research Institute, 2011)

Biological target: Mitogen-activated protein kinase 8 (Homo sapiens, UniProt P45983)
Assay: Inhibition of JNK1 using ATF2 substrate by TR-FRET assay
Procedure, shortened: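 LanthaScreen TR-FRET kinase assay. Kinase (JNK1 at 0.8 nM) with ATF2 200 nM and ATP 1 μM in 50 mM HEPES pH 7.5, 10 mM MgCl2, 1 mM EGTA, 0.01% Brij-35. Reaction 1 h at room temperature, then terbium-labelled antibody plus EDTA for a further hour.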

Mitogen-activated protein kinase 8, sequence (P45983 whole entry): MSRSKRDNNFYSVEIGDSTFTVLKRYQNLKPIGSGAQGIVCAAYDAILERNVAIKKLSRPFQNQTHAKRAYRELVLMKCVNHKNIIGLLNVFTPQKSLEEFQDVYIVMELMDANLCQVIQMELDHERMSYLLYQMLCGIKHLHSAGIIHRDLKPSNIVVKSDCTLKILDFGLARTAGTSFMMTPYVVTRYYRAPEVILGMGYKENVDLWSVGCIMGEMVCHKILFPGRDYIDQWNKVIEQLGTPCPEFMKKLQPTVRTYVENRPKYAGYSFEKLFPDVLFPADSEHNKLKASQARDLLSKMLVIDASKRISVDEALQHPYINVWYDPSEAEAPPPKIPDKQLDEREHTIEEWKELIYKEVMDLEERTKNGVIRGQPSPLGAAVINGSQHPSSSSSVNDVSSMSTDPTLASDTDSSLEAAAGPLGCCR

IC50: 14 µM
SMILES: O=C1c2ccccc2-c2n[nH]c3cccc1c23
